In brackets after ≈: the same amount, converted by molar mass.
Legend:
[1] = test system: Streptococcus pneumoniae; assay: Antibacterial activity against macrolide-susceptible Streptococcus pneumoniae 1077 after 50 passages following overnight incubation by agar dilution method; type: functional
[2] = test system: Streptococcus pneumoniae; assay: Antibacterial activity against macrolide-resistant Streptococcus pneumoniae 1635 harboring erm(A) gene after 49 passages following overnight incubation by agar dilution method; type: functional
[3] = test system: Streptococcus pneumoniae; assay: Antibacterial activity against macrolide-resistant Streptococcus pneumoniae 3665 harboring mef(A) gene after 26 passages following overnight incubation by agar dilution method; type: functional
[4] = test system: Streptococcus pneumoniae; assay: Antibacterial activity against macrolide-resistant Streptococcus pneumoniae 3009 harboring mutation in 23S rRNA after 25 passages following overnight incubation by agar dilution method; type: functional
[5] = test system: Streptococcus pyogenes; assay: Antibacterial activity against macrolide-resistant Streptococcus pyogenes 2094 harboring erm(A) gene after 6 passages following overnight incubation by agar dilution method
[6] = test system: Streptococcus pneumoniae; assay: Antibacterial activity against macrolide-susceptible Streptococcus pneumoniae 7127 harboring S20N mutation in L4 ribosomal protein and A105V mutation in L22 ribosomal protein after 15 passages following overnight incubation by agar dilution method; type: functional
[7] = test system: Streptococcus pyogenes; assay: Antibacterial activity against macrolide-resistant Streptococcus pyogenes 2094 harboring erm(A) gene after 34 passages following overnight incubation by agar dilution method
[8] = test system: Streptococcus pneumoniae; assay: Antibacterial activity against macrolide-resistant Streptococcus pneumoniae 1635 harboring erm(A) gene after 50 passages following overnight incubation by […]; type: functional
How it was run: (§1)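 S. pneumoniae parental strains were passaged daily in subinhibitory drug concentrations in cation-adjusted Mueller-Hinton broth with 5% lysed horse blood. Each passage was seeded from the tube 1 to 2 dilutions below the MIC whose turbidity matched the growth control. MICs of resistant clones were measured by CLSI macrodilution. Parent and clone identity was confirmed by PFGE of SmaI-digested DNA.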

[9] = test system: Streptococcus pneumoniae; assay: Antibacterial activity against macrolide-resistant Streptococcus pneumoniae 2686 harboring mutation in L4 ribosomal protein after 25 passages following overnight incubation by […]; type: functional; how it was run: as §1
[10] = test system: Streptococcus pyogenes; assay: Antibacterial activity against macrolide-resistant Streptococcus pyogenes 2368 harboring erm(B) gene after 6 passages following overnight incubation by agar dilution method
[11] = test system: Streptococcus pneumoniae; assay: Antibacterial activity against macrolide-susceptible Streptococcus pneumoniae 7127 harboring S20N mutation in L4 ribosomal protein and A105V mutation in L22 ribosomal protein after 38 passages following overnight incubation […]; type: functional; how it was run: as §1
[12] = test system: Streptococcus pneumoniae; assay: Antibacterial activity against macrolide-susceptible Streptococcus pneumoniae 1077 after 43 passages following overnight incubation by agar dilution method; type: functional
[13] = test system: Streptococcus pyogenes; assay: Antibacterial activity against macrolide-resistant Streptococcus pyogenes 2094 harboring erm(A) gene after 43 passages following overnight incubation by agar dilution method
[14] = test system: Streptococcus pyogenes; assay: Antibacterial activity against macrolide-resistant Streptococcus pyogenes 2011 harboring mef(A) gene after 35 passages following overnight incubation by agar dilution method
[15] = test system: Streptococcus pyogenes; assay: Antibacterial activity against macrolide-susceptible Streptococcus pyogenes 2132 after 28 passages following overnight incubation by agar dilution method
[16] = test system: Streptococcus pneumoniae; assay: Antibacterial activity against macrolide-susceptible Streptococcus pneumoniae 1077 after 29 passages following overnight incubation by agar dilution method; type: functional
[17] = test system: Streptococcus pyogenes; assay: Antibacterial activity against macrolide-resistant Streptococcus pyogenes 2094 harboring erm(A) gene after 5 passages following overnight incubation by agar dilution method

Question: With `CC[C@H]1OC(=O)[C@H](C)[C@@H](O[C@H]2C[C@@](C)(OC)[C@@H](O)[C@H](C)O2)[C@H](C)[C@@H](O[C@@H]2O[C@H](C)C[C@H](N(C)C)[C@H]2O)[C@](C)(OC)C[C@@H](C)C(=O)[C@H](C)[C@@H](O)[C@]1(C)O` [CLARITHROMYCIN] as the molecule, how does the MIC [1] read?
Answer: 0.008 µg/mL (≈ 0.0107 µM)

Question: What about the MIC [2] of the same molecule?
Answer: > 64 µg/mL

Question: What about the MIC [3] of the same molecule?
Answer: 16 µg/mL (≈ 21.4 µM)

Question: And the MIC [4]?
Answer: > 64 µg/mL

Question: What about the MIC [5] of the same molecule?
Answer: > 64 µg/mL

Question: What about the MIC [6] of the same molecule?
Answer: 16 µg/mL (≈ 21.4 µM)

Question: How did the MIC [7] turn out when `CCC[C@@H]1C[C@@H](C(=O)N[C@@H]([C@H]2O[C@H](SC)[C@H](O)[C@@H](O)[C@H]2O)[C@H](C)Cl)N(C)C1` [CLINDAMYCIN] was run?
Answer: > 64 µg/mL

Question: With `CC[C@H]1OC(=O)[C@H](C)C(=O)[C@H](C)[C@@H](O[C@@H]2O[C@H](C)C[C@H](N(C)C)[C@H]2O)[C@](C)(OC)C[C@@H](C)C(=O)[C@H](C)[C@H]2N(CCCCn3cnc(-c4cccnc4)c3)C(=O)O[C@]12C` [TELITHROMYCIN] as the molecule, how does the MIC [8] read?
Answer: 0.008 µg/mL (≈ 0.00985 µM)

Question: And the MIC [9]?
Answer: 0.5 µg/mL (≈ 0.616 µM)

Question: What about the MIC [10] of the same molecule?
Answer: > 64 µg/mL

Question: What about the MIC [11] of the same molecule?
Answer: 0.06 µg/mL (≈ 0.0739 µM)

Question: Which MIC [12] does the source give for `CC[C@H]1OC(=O)[C@@](C)(F)C(=O)[C@H](C)[C@@H](O[C@@H]2O[C@H](C)C[C@H](N(C)C)[C@H]2O)[C@](C)(OC)C[C@@H](C)C(=O)[C@H](C)[C@H]2N(CCCCn3cc(-c4cccc(N)c4)nn3)C(=O)O[C@]12C` [SOLITHROMYCIN] here?
Answer: 0.06 µg/mL (≈ 0.071 µM)

Question: What about the MIC [13] of the same molecule?
Answer: 0.25 µg/mL (≈ 0.296 µM)

Question: `CC[C@H]1OC(=O)[C@H](C)[C@@H](O[C@H]2C[C@@](C)(OC)[C@@H](O)[C@H](C)O2)[C@H](C)[C@@H](O[C@@H]2O[C@H](C)C[C@H](N(C)C)[C@H]2O)[C@](C)(O)C[C@@H](C)CN(C)[C@H](C)[C@@H](O)[C@]1(C)O` [AZITHROMYCIN] was tested. Which MIC [14] did it give?
Answer: 32 µg/mL (≈ 42.7 µM)

Question: What about the MIC [15] of the same molecule?
Answer: 1 µg/mL (≈ 1.34 µM)

Question: And the MIC [16]?
Answer: > 64 µg/mL

Question: And the MIC [17]?
Answer: > 64 µg/mL
